SR-BI DiI inh = inhibitors of SR-BI mediated HDL lipid uptake, primary screen, ldlA[mSR-BI] cells, fluorescence, single point; ldlA[mSR-BI] CHO cells, DiI-HDL uptake fluorescence, 3 h; inhibition, % at 12.5 µM; hit rate 0.96% among 320,000;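 active = mean replicate inhibition of at least 70% and a set share of replicates each scoring 70 or more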;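 note: 0% = median of neutral control wells and 100% = median of positive control wells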
Target sequence (Q61009 whole entry, looked up): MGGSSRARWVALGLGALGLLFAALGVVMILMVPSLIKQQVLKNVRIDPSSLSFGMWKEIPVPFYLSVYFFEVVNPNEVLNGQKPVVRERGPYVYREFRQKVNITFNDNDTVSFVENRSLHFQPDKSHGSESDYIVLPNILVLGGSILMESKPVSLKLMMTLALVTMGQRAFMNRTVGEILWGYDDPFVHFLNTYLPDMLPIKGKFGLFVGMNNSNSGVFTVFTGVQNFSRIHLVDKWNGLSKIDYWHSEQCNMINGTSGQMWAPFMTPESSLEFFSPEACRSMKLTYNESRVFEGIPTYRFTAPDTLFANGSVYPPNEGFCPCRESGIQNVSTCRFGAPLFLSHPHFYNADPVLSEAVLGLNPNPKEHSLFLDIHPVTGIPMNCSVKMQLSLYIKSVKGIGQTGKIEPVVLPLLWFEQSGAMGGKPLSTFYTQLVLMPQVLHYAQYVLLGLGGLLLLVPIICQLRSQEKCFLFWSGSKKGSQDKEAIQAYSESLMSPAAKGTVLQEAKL
SR-BI uptake up = activators of SR-BI mediated DiI-HDL uptake, primary screen, ldlA[mSR-BI] CHO cells, DiI fluorescence; 3 h; 100 = double the neutral-control signal; activation, % at 12.5 µM; hit rate 0.096% among 320,000; AID 504775, 2011;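 active = mean replicate activation of at least 60% and every replicate at or above 60%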;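 note: 0% = median plate neutral-control signal and 100% = twice that signal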
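System: LDL receptor-deficient CHO ldlA cells overexpressing murine SR-BI | Timing: 3 h uptake period with compound, 37 °C | Medium: HEPES-buffered (25 mM, pH 7.4) F12 plus 0.5% BSA | Dosing: Single-point compound dose | Signal: Bottom-read fluorescence, 550/595 nm | Read-out: Retained DiI signal reflecting DiI-HDL uptake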
C2C12 statin = suppressors of statin myotoxicity in C2C12 myotubes, primary screen, cell-based, single point, plate reader; C2C12 myotubes + simvastatin, ATP luminescence, 48 h; scaled: DMSO 0, geranylgeraniol control 100; hit rate 0.78% among 330,000; AID 602340, 2012; rescue of ATP level, % at 7.49 µM;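 active = mean ATP rescue above about 67%, or every replicate alone reaching that limit, limit read from the data, passing the limit was not always enough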;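 note: myotubes were challenged with 10 µM simvastatin during compound exposure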
Vif inh = HIV Vif self-association inhibitors, primary screen, imaging, HEK293T, single point. hit rate 0.35% among 340,000. HEK293T cells, Vif self-association by quenched fluorescence, 24 h. inhibition, % at 7.49 µM. AID 602346, 2012; in the data active = inhibition above about 50%, passing the limit was not always enough
* hit, by the source's call; . = no result shown. Compounds with a hit are over-represented: about 1.7% of the library has one in this group of screens.

SMILES	SR-BI DiI inh	SR-BI uptake up	C2C12 statin	Vif inh
CCOc1ccc(-c2nnc(-c3ccco3)o2)cc1OCC	21.8	-21.8	-3.0	-0.7
O=C(O)c1ccc2c(c1)C(=O)N(CCC1=CCCCC1)C2=O	-25.8	25.8	-9.3	9.4
C/C(=N\Nc1ccc([N+](=O)[O-])cc1)c1ccc(C#N)cc1	77.6*	-77.6	-11.4	2.1
CCC(C)(NC(=O)CNC(C)=O)C(=O)NC1CCCCC1 (configuration not stated)	-33.2	33.2	111.7*	-0.5
O=[N+]([O-])c1ccccc1NCCNc1ncc(C(F)(F)F)cc1Cl	33.4	-33.4	.	4.1
C[C@@H]1CN([C@@H](C)CO)C(=O)Cc2cc(NC(=O)Nc3cccc4ccccc34)ccc2O[C@@H]1CN(C)Cc1ccc(C(F)(F)F)cc1	-18.9	18.9	97.6*	3.8
COc1ccc(OC)c(/C=C/C(=O)Nc2cccc(S(=O)(=O)N3CCCC3)c2)c1	87.1*	-87.1	.	-5.3
Cc1ccc(C(=O)NCC2(c3ccccc3)CCCC2)cc1	6.4	-6.4	121.0*	-12.3
Nn1c(SCC(=O)N2CCCC2)nnc1C1CCCCC1	.	.	1.3	-6.9
COc1ccc([N+](=O)[O-])cc1NC(=O)c1ccc(CN(c2ccc(C)c(C)c2)S(C)(=O)=O)cc1	42.8	-42.8	.	14.9
CNC[C@@H]1Oc2cc(-c3cncnc3)ccc2S(=O)(=O)N([C@@H](C)CO)C[C@H]1C	.	.	-7.7	.
O=C1CC(=Nc2ccccc2)NN1c1ccccc1	107.7*	-107.7	-2.8	-6.1
C[C@H]1CN([C@@H](C)CO)C(=O)c2cccc(NC(=O)C3CCCCC3)c2O[C@H]1CN(C)CC1CCCCC1	.	.	-64.7	.
CCn1c(C)cc(O)c(C(=O)Nc2cccc(Cl)c2)c1=O	4.8	.	2.8	5.0
Cc1sc2ncnc(N/N=C/c3ccccc3O)c2c1C	116.4*	-116.4	.	2.7
Cn1ncc([N+](=O)[O-])c1C(=O)Nc1ccn(Cc2ccccc2F)n1	-32.1	32.1	1.8	1.3
O=C1c2ccccc2C(=O)N1CCC1=CCCCC1	-18.7	18.7	122.2*	-10.8
CC[n+]1c(/C=C/C=C/N(C(C)=O)c2ccccc2)sc2ccccc21	19.4	-19.4	-1.8	162.3*
Cc1noc(C)c1S(=O)(=O)N(C)C[C@H]1Oc2ccc(NC(=O)C3CCCCC3)cc2CC(=O)N([C@@H](C)CO)C[C@H]1C	.	.	-7.5	.
O=C(Nc1cccc(-c2cn3cccnc3n2)c1)c1ccc(Br)o1	1.1	-1.1	-1.3	81.1*
O=C(NCCCN1CCN(c2ccccc2F)CC1)C1CC(=O)N(C2CCCC2)C1 (configuration not stated)	3.8	-3.8	125.2*	5.2
COc1ccc(/C=N/NC(=O)c2cccc([N+](=O)[O-])c2)c2ccccc12	75.3*	-75.3	-174.3	23.8
Nc1ncnc2c1ncn2[C@@H]1O[C@H](COP(=O)(O)O)[C@@H](O)[C@H]1O	-36.3	36.3	-4.6	106.1*
O=C(C[C@H]1C[C@@H]2c3cc(NC(=O)C4CCOCC4)ccc3O[C@@H]2[C@H](CO)O1)NCc1cccc(F)c1	.	.	-2.2	.
CCCc1c(C(=O)N/N=C/c2ccc(C)o2)nnn1-c1nonc1N	.	.	-9.2	-3.5
SMILES	SR-BI DiI inh	SR-BI uptake up	C2C12 statin	Vif inh
Cc1ccc(NC(=O)c2sc3nc4c(c(-c5ccco5)c3c2N)CCC4)cc1	36.0	-36.0	-25.1	.
COc1cccc(-c2nc(CS(=O)(=O)CC(=O)N3CCN(C4CCCCC4)CC3)c(C)o2)c1	75.1*	-75.1	-0.4	-7.7
Cc1ccc(NS(=O)(=O)c2cccc(C(=O)N/N=C/c3c(C)nn(-c4ccccc4)c3N3CCCC3)c2)c(C)c1	74.2*	-74.2	.	-0.6
CCn1c(/C=C/N(C(C)=O)c2ccccc2)[n+](CC)c2ccc(Cl)cc21	-20.7	20.7	.	-0.4
CCOC(=O)C1(Cc2cccc(F)c2)CCN(C(=O)C2CCCO2)CC1 (configuration not stated)	-1.9	1.9	5.1	51.4*
C/C=C/c1cnc2c(c1)C(=O)N([C@H](C)CO)C[C@@H](C)[C@H](CN(C)C(=O)NC1CCCCC1)O2	.	.	27.0	.
COc1ccc(-c2nc(-n3c(C)c(C(C)=O)c(C(C)=O)c3C)sc2C)cc1	68.1	-68.1	.	-3.4
C[C@H](CO)N1C[C@H](C)[C@@H](CN(C)S(=O)(=O)c2ccc(F)cc2)Oc2ccc(NC(=O)Cc3cn(C)c4ccccc34)cc2CC1=O	.	.	102.2*	.
C[C@@H]1CN([C@@H](C)CO)C(=O)c2cc(NC(=O)c3ccccc3)ccc2O[C@@H](C)CCCCO[C@@H]1CN(C)Cc1ccc(C(F)(F)F)cc1	.	.	-3.3	-15.7
CC(=O)CSc1nc(C(F)(F)F)cc(=O)n1-c1ccccc1	-34.7	34.7	150.8*	-4.6
CC(C)CC#Cc1ccc([C@H]2[C@H]3CN(C(=O)NC4CCCC4)CCCCN3[C@H]2CO)cc1	.	.	15.7	.
O=C(NCC1(c2ccccc2)CCCC1)c1ccc(Br)cc1	-11.9	11.9	.	2.7
O=c1c2c3c(sc2nc2n1CCCS2)CCCC3	-4.4	4.4	114.0*	-10.5
COc1ccc(OCC(=O)Nc2ccc(N3CCN(C(=O)c4ccccc4C)CC3)cc2)cc1	77.1*	-77.1	16.4	-0.7
COC(=O)c1cc(NC(=O)c2cc(-c3ccc(C(F)(F)F)cc3)oc2C(F)(F)F)ccc1N1CCOCC1	80.9*	-80.9	-40.6	7.8
FC(F)(F)c1nc2nncn2c2c1CCCCC2	2.6	-2.6	149.0*	10.0
O=C(c1cc(-c2ccncc2)nc2c(Cl)cccc12)N1CCN(c2ccccc2F)CC1	72.8*	-72.8	-7.9	-7.6
Fc1ccc(C(c2nnnn2C2CCCC2)N2CCN(Cc3ccccc3)CC2)cc1 (configuration not stated)	-7.4	7.4	137.1*	8.7
COCCn1c(-c2ccccc2F)n[nH]c1=S	-4.0	4.0	137.2*	6.5
O=C(C[C@@H]1CC[C@@H]2[C@H](COC[C@H](O)CN2Cc2ccccc2)O1)NCCc1ccccc1	.	.	18.5	.
COc1cc(OC)c2cc(C(=O)N/N=C/c3ccccc3O)[nH]c2c1	122.9*	-122.9	-8.2	-15.1
COc1cc(F)ccc1S(=O)(=O)N1CCN(C23CC4CC(CC(C4)C2)C3)CC1	7.1	-7.1	5.8	32.7
C[C@H]1CN([C@@H](C)CO)C(=O)c2cccc(NC(=O)c3nc4ccccc4s3)c2O[C@@H]1CN(C)C(=O)Nc1ccccc1	.	.	-51.0	.
C[C@@H]1CN([C@H](C)CO)C(=O)Cc2cc(NC(=O)c3ccncc3)ccc2O[C@H]1CN(C)Cc1ccncc1	.	.	-4.6	.

Screens deposited in PubChem BioAssay by Broad Institute.
